Columns and labels:
[1] = tested on: A2780; test: Potentiation of 10 uM cisplatin-induced toxicity in 5 uM cisplatin resistant human A2780 cells at 0.25 uM pretreated for 48 hrs followed by 5 uM cisplatin treatment by MTT assay; assay type: functional
[2] = target: Histone deacetylase 1 (Homo sapiens, UniProt Q13547); test: Inhibition of human HDAC1 by fluorescence assay
[3] = tested on: MDA-MB-231; test: Potentiation of 40 uM cisplatin-induced toxicity in 1 uM cisplatin resistant human MDA-MB-231 cells at 0.5 uM pretreated for 48 hrs followed by 1 uM cisplatin treatment by MTT assay; assay type: functional
[4] = tested on: KYSE-510; test: Potentiation of 0.75 uM cisplatin-induced toxicity in 0.5 uM cisplatin resistant human KYSE-510 cells at 1 uM pretreated for 48 hrs followed by 0.5 uM cisplatin treatment by MTT assay; assay type: functional
In short: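 Cisplatin-resistant Kyse510 CisR (derived by weekly cycles of cisplatin over 24−30 weeks), grown in RPMI 1640 with 10% FCS at 37 °C, 5% CO₂. Test agent added 48 h before cisplatin, then 72 h further incubation. Viability by MTT (read at 544/690 nm) relative to untreated control wells. Combination index by Chou−Talalay method. Mean of three experiments.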

[5] = target: T1, Protein deacetylase HDAC6 (Homo sapiens, UniProt Q9UBN7); test: Inhibition of human HDAC6 by fluorescence assay
T1 sequence (Q9UBN7 whole entry): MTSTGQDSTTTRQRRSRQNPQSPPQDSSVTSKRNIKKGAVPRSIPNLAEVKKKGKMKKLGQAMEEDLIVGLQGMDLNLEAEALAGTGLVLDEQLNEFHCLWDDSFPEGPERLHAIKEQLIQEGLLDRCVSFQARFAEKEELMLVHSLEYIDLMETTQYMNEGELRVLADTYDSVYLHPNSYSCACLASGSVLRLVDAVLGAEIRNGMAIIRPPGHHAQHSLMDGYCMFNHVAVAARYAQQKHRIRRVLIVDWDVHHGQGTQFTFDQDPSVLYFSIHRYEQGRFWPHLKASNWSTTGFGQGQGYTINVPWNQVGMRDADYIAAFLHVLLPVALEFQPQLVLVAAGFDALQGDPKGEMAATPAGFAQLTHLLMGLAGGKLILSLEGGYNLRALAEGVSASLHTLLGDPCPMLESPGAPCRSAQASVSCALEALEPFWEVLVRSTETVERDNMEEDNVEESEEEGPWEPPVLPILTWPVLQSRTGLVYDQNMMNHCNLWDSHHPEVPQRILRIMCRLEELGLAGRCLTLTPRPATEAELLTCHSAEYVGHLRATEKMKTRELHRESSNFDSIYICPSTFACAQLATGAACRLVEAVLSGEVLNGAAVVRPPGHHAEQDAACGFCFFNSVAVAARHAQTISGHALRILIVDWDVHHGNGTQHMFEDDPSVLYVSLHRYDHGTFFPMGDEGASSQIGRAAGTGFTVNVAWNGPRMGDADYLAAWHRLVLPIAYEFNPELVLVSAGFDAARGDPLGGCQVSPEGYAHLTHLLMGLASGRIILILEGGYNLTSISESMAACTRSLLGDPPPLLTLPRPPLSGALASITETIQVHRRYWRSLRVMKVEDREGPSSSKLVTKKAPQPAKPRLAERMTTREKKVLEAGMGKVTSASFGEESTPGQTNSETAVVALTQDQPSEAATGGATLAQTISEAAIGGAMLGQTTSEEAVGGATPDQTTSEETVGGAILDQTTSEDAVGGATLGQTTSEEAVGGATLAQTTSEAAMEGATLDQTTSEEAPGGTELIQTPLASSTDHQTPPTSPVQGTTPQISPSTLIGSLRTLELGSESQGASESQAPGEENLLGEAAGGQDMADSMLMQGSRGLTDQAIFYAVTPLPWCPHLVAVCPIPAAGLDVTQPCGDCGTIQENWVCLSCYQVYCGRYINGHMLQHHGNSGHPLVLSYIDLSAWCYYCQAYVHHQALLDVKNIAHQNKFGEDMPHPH

[6] = tested on: CAL-27; test: Potentiation of 1 uM cisplatin-induced toxicity in 1 uM cisplatin resistant human CAL27 cells at 1 uM pretreated for 48 hrs followed by 1 uM cisplatin treatment by MTT assay; assay type: functional
[7] = tested on: MDA-MB-231; test: Potentiation of 5 uM cisplatin-induced toxicity in 1 uM cisplatin resistant human MDA-MB-231 cells at 1.5 uM pretreated for 48 hrs followed by 1 uM cisplatin treatment by MTT assay; assay type: functional
[8] = tested on: A2780; test: Potentiation of 5 uM cisplatin-induced toxicity in 5 uM cisplatin resistant human A2780 cells at 1.5 uM pretreated for 48 hrs followed by 5 uM cisplatin treatment by MTT assay; assay type: functional
[9] = tested on: KYSE-510; test: Potentiation of 1 uM cisplatin-induced toxicity in 0.5 uM cisplatin resistant human KYSE-510 cells at 0.25 uM pretreated for 48 hrs followed by 0.5 uM cisplatin treatment by MTT assay; assay type: functional
[10] = tested on: A2780; test: Cytotoxicity against human A2780 cells after 72 hrs by MTT assay; assay type: functional, cell-based; details: A2780, 72 h
[11] = target: Histone deacetylase; test: Inhibition of HDAC in human A2780 cells after 18 hrs by fluorescence assay; assay type: cell-based
[12] = tested on: A2780; test: Potentiation of 5 uM cisplatin-induced toxicity in 5 uM cisplatin resistant human A2780 cells at 0.25 uM pretreated for 48 hrs followed by 5 uM cisplatin treatment by MTT assay; assay type: functional
[13] = tested on: KYSE-510; test: Potentiation of 1 uM cisplatin-induced toxicity in 0.5 uM cisplatin resistant human KYSE-510 cells at 0.5 uM pretreated for 48 hrs followed by 0.5 uM cisplatin treatment by MTT assay; assay type: functional
[14] = tested on: KYSE-510; test: Cytotoxicity against cisplatin sensitive human KYSE-510 cells after 72 hrs by MTT assay; assay type: functional, cell-based; details: KYSE-510, 72 h
[15] = tested on: MDA-MB-231; test: Potentiation of 25 uM cisplatin-induced toxicity in 1 uM cisplatin resistant human MDA-MB-231 cells at 1.5 uM pretreated for 48 hrs followed by 1 uM cisplatin treatment by MTT assay; assay type: functional
[16] = tested on: MDA-MB-231; test: Potentiation of […] cisplatin-induced toxicity in 1 uM cisplatin resistant human MDA-MB-231 cells at 0.5 uM pretreated for 48 hrs followed by 1 uM cisplatin treatment by MTT assay; assay type: functional
[17] = tested on: MDA-MB-231; test: Cytotoxicity against cisplatin sensitive human MDA-MB-231 cells after 72 hrs by MTT assay; assay type: functional, cell-based
In short: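 MDA-MB-231 (parental), 10 000 cells/well, in DMEM with 15% FCS at 37 °C, 5% CO2. Compounds added 24 h after seeding for 72 h. MTT (5 mg/mL in PBS) was added, formazan dissolved in DMSO, absorbance read at 544 and 690 nm. IC50 from four-parameter logistic fit of ≥3 experiments in triplicate.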

Chain of Histone deacetylase 1 (Q13547 whole entry): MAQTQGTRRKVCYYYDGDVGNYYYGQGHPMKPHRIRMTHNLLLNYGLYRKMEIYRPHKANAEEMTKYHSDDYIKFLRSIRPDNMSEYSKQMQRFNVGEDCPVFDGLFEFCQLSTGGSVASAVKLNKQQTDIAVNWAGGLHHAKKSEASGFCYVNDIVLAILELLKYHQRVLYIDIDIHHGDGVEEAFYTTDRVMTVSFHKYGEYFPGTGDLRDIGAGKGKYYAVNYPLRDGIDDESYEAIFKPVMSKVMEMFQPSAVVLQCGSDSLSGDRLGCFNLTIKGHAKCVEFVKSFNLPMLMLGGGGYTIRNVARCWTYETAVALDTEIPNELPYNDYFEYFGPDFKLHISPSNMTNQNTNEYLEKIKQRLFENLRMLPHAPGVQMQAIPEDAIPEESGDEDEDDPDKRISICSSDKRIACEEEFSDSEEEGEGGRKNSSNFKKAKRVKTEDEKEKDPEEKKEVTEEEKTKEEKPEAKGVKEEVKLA

- IC50 [2]: 320 nM
- IC50 [5]: 55.7 nM
- IC50 [11]: 650 nM
Structure (SMILES): Cc1cc(C)cc(C(=O)NOCCCCCC(=O)NO)c1
- Activity [1]: Dose-dependent effect
- fractional inhibitory concentration index (FICI) [1]: 0.78
- Activity [3]: Dose-dependent effect
- fractional inhibitory concentration index (FICI) [3]: 0.88
- Activity [4]: Dose-dependent effect
- fractional inhibitory concentration index (FICI) [4]: 0.05
- Activity [6]: Dose-dependent effect
- Activity [7]: Dose-dependent effect
- fractional inhibitory concentration index (FICI) [7]: <0.2
- Activity [8]: Dose-dependent effect
- fractional inhibitory concentration index (FICI) [8]: 0.81
- Activity [9]: Dose-dependent effect
- fractional inhibitory concentration index (FICI) [9]: 0.13
- IC50 [10]: 490 nM
- Activity [12]: Dose-dependent effect
- fractional inhibitory concentration index (FICI) [12]: 0.85
- Activity [13]: Dose-dependent effect
- fractional inhibitory concentration index (FICI) [13]: 0.08
- IC50 [14]: 2960 nM
- Activity [15]: Dose-dependent effect
- fractional inhibitory concentration index (FICI) [15]: 0.73
- Activity [16]: Dose-dependent effect
- fractional inhibitory concentration index (FICI) [16]: 0.81
- Activity [17]: Dose-dependent effect
- IC50 ([17]; MDA-MB-231, 72 h): 1370 nM
